Efflux pump mplx: antifungal efflux pump inhibition, Nile Red retention; S. cerevisiae Candida pump triplex; inhibition, % at 10 µM; 330,000 tested, 0.44% active;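 active means plate passing quality check with inhibition over a set limit, or well fluorescence over plate mean plus 4 SD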;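 further: Nile Red retained in pooled yeast measured as flow cytometry median fluorescence; higher means more Nile Red kept so more efflux inhibition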
FGF22 binding: FGF22 (human) thermal shift binding. AID 651658. 340,000 tested, 1.5% active. Q9HCT0. recombinant FGF22 thermal shift, SYPRO orange fluorescence; percent of sucrose octasulfate shift, DMSO zero. activity (Tm shift, normalised), % at 9.99 µM;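 active means mean Tm shift, scaled 0 neutral to 100 positive control, at about 1.3% or above, every replicate too, limit read from the data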
Target sequence (Q9HCT0 whole entry, looked up): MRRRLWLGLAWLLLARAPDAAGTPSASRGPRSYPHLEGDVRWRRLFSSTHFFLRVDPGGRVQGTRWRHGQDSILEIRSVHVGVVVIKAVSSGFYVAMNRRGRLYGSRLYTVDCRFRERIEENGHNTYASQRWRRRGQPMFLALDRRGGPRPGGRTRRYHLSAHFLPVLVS
ASAP1 GAP inh: blocks human ASAP1-stimulated Arf1 GTP hydrolysis; 360,000 tested, 0.19% active; GDP FP detection; AID 624377; Q9ULH1; inhibition, % at 16.5 µM; in the data active means inhibition above about 25%
ARFGAP1 inhibitor: inhibitors of rat ARFGAP1. Q62848. Arfgap1-stimulated ARF1 GTP hydrolysis, GDP FP detection. inhibition, % at 16.5 µM. 360,000 tested, 0.26% active;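 active means inhibition above a per-plate limit, mean inhibition of low control wells plus 3 SD, cut at about 25% in these data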
Target sequence (Q62848 1-136 limits assumed): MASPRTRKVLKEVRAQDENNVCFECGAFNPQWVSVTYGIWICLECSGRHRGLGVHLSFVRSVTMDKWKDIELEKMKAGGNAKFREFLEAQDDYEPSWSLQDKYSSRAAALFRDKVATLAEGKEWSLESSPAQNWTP
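Assay system: purified rat His6-Arfgap1 residues 1-136 (GAP domain); Reagent: human Δ17 ARF1 bound to GTP; Dosing: 16.5 µM single point, 1.26% DMSO; Times: GTP hydrolysis reaction 2 h at 25 °C; Signal: FP, GDP Alexa 633 tracer displaced from anti-GDP antibody, 620/688 nm; Measure: % inhibition from polarization.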
Rtt109 HAT inh: blocks Candida albicans Rtt109/Vps75 acetyltransferase activity; purified Rtt109/Vps75, ThioGlo CoA-SH fluorescence, 4 h; inhibition, % at 34.9 µM; 330,000 tested, 0.16% active;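 active means inhibition of at least 50% in every replicate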
Large screens that a line does not name were inactive; ! = not active in a repeat. In the library only some 1.9% were active in any assay of this set; here they are far more common.

OC[C@@H]1[C@H](c2ccc(Br)cc2)[C@@H]2CNCCCCN12	none (no result: Efflux pump mplx, ASAP1 GAP inh, ARFGAP1 inhibitor, Rtt109 HAT inh)
C=C(C)C(O)CC/C(C)=C/Cc1c(O)ccc(C(=O)/C=C/c2ccc(O)cc2)c1O (configuration not stated)	none
CCNC(=O)NC(=O)CSc1ccc(S(=O)(=O)N(C)C2CCCCC2)cn1	none
CCCCC(=O)Nc1nnc(CCOC)s1	FGF22 binding 43
COC1CCN(Cc2cn(Cc3ccccc3)nc2-c2cc3ccccc3o2)CC1	none
CSc1nnc2c(n1)OC(c1ccccn1)N(C(C)=O)c1ccccc1-2 (configuration not stated)	FGF22 binding 43
CCN(CC)c1ccc(C=C2C(=O)OC(c3ccccc3)OC2=O)cc1 (configuration not stated)	none
Cc1cc([N+](=O)[O-])nn1CCC(=O)Nc1nccs1	FGF22 binding 43.1
CCc1ccc(NC(=S)N(Cc2ccccc2)Cc2ccccn2)cc1	FGF22 binding 43.5
COc1ccc(NC(=O)Nc2ccc3c(c2)C(=O)N([C@H](C)CO)C[C@H](C)[C@@H](CN(C)S(=O)(=O)c2cn(C)cn2)OCCCC[C@H](C)O3)cc1	FGF22 binding 1.4 (no result: Efflux pump mplx, ASAP1 GAP inh, ARFGAP1 inhibitor, Rtt109 HAT inh)
CNC(=O)c1ccc(NC(=O)/C=C/c2cccc(F)c2)cc1	FGF22 binding 44
CSc1nnc2c(n1)OC(c1ccc(C(=O)O)cc1)N(C(C)=O)c1ccccc1-2 (configuration not stated)	none
CCCCCCCCCCCCCCCC[n+]1ccccc1	Rtt109 HAT inh 75.2! (no result: Efflux pump mplx)
O=C(c1cccc(C(F)(F)F)c1)C1CCCN(C(=O)c2cc(C3CC3)[nH]n2)C1 (configuration not stated)	none
COc1cc(C(=O)OCC(=O)Nc2c(F)cccc2F)cc(OC)c1C	none
CCOC(=O)N1CCc2c(sc3[nH]c(=S)[nH]c(=S)c23)C1	none (no result: FGF22 binding, ASAP1 GAP inh, ARFGAP1 inhibitor, Rtt109 HAT inh)
CC(=O)Nc1ccc2c(c1)C(=Nc1ccccc1)c1ccccc1-2	none (no result: Efflux pump mplx)
COC(=O)CSc1nnc(CNC(=O)c2ccccc2OC)n1C	none (no result: FGF22 binding)
O=C(c1ccc(C(F)(F)F)cc1)C1CCCN(Cc2cccn2-c2ncccn2)C1 (configuration not stated)	FGF22 binding 43.1
COc1ccc(C)cc1NC(=S)NNC(=O)c1c(Br)cnn1C	FGF22 binding 44
CCn1c(SCC(=O)N2CCCC2)nnc1-c1ccc(S(=O)(=O)N2CCCCCC2)cc1	none (no result: FGF22 binding)
OCC1CCCN(Cc2cn(Cc3ccccc3)nc2-c2cc3ccccc3o2)C1 (configuration not stated)	FGF22 binding 43.0
CC(C)c1nc(C(N)=O)c2[nH]c(=O)n(-c3ccc(F)cc3)c2n1	none
COc1ccc(/C=C/C(=O)Nc2cc(S(=O)(=O)N3CCCCC3)ccc2N2CCCCC2)cc1OC	none (no result: FGF22 binding)
O=C(c1cccnc1)N1CCN(C/C=C/c2ccccc2)CC1	FGF22 binding 43
COc1ccccc1C=NNC(=O)C(=O)NN=Cc1ccccc1OC	FGF22 binding 43 (no result: Efflux pump mplx)
O=C(c1ccco1)N1CCN(c2ccc(S(=O)(=O)N3CCCC3)cc2)CC1	none (no result: FGF22 binding)
Cn1c(=O)c2nc(-c3ccccc3)c(-c3ccccc3)nc2n(C)c1=O	none
CN(C)/C=C/C(=O)c1ccc(Br)s1	FGF22 binding 43.3
CCCC(=O)Nc1nnc(CCOC)s1	none
Fc1cc(F)cc(NC(=S)NCCCN2CCOCC2)c1	FGF22 binding 43.5
COc1ccc(Nc2nc(Cl)nc(Nc3ccc(OC)cc3)n2)cc1	FGF22 binding 43
Cc1[nH]c2ccccc2c1/C=C/c1cc[n+](C)cc1	none (no result: Efflux pump mplx, FGF22 binding)
Nc1ccn(C2CCCCO2)c(=O)n1 (configuration not stated)	none (no result: Efflux pump mplx)
C/C(=N\NC(=O)COc1ccc(C(C)(C)C)cc1)c1ccc(N2CCOCC2)cc1	FGF22 binding 44
O=c1[nH]c2ccccc2nc1/C=C/c1ccc(F)cc1	FGF22 binding 43
CC(=O)Nc1ccc(/C=N/Nc2nc3ccccc3s2)cc1	none (no result: Efflux pump mplx)
Cc1cc(C)c(S(C)(=O)=O)c(N(C)N)n1	FGF22 binding 43 (no result: Rtt109 HAT inh)
COc1ccc(NC(=O)Nc2ccc3c(c2)C(=O)N([C@H](C)CO)C[C@@H](C)[C@H](CN(C)C(=O)NC2CCCCC2)OCCCC[C@H](C)O3)cc1	FGF22 binding 14.7 (no result: Efflux pump mplx, ASAP1 GAP inh, ARFGAP1 inhibitor, Rtt109 HAT inh)
O=C(NCc1ccccc1)c1sc(=S)n2c1[nH]c(=O)c1ccccc12	none (no result: FGF22 binding)
COCc1cc(Sc2ccc(Cl)cc2)nc(-c2ccccc2)n1	none (no result: FGF22 binding)
CCN(C(=O)CN1C(=O)COc2ccc(S(=O)(=O)N3CCOCC3)cc21)c1ccc(OC)cc1	none
CCOc1cc(/C=C(\C#N)C(=O)Nc2cccc(C(=O)O)c2)cc(Br)c1OC(=O)c1ccc(OC)cc1	none

Screening results (PubChem)
